Measured values taken from ChEMBL document CHEMBL1152480, “Synthesis of novel carbazole based macrocyclic amides as potential antimicrobial agents” (2009).
≈ marks a conversion by molar mass, not a printed value.

Key:
Proteus vulgaris = assay: Antibacterial activity against Proteus vulgaris after 24 hrs by well diffusion assay; format: functional
Method in brief: (§1)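 Bacteria kept on nutrient agar (beef extract, yeast extract, peptone, NaCl; pH 7.2) at room temperature (28 ± 2 °C). Compounds tested by well diffusion against DMSO control, tetracycline reference. MIC taken as lowest concentration giving prominent inhibition of bacterial growth after 24 h at 37 °C.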

Rhizoctonia solani = assay: Antifungal activity against Rhizoctonia solani after 3 days by well diffusion assay; format: functional; conditions: for MIC: 72 h
Method in brief: (§2)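 Fungi maintained on potato dextrose agar (potato 200 g/l, dextrose 20 g/l; pH 6.5) at room temperature (28 ± 2 °C). Well diffusion assay against DMSO control; MIC read as lowest concentration causing prominent inhibition of fungal growth after 3 days incubation at 37 °C.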

Curvularia lunata = assay: Antifungal activity against Curvularia lunata after 3 days by well diffusion assay; format: functional; conditions: for MIC: 72 h; method in brief: as §2
Staphylococcus aureus = assay: Antibacterial activity against Staphylococcus aureus after 24 hrs by well diffusion assay; format: functional; method in brief: as §1
Alternaria alternata = assay: Antifungal activity against Alternaria alternata after 3 days by well diffusion assay; format: functional; conditions: for MIC: 72 h; method in brief: as §2
Macrophomina phaseolina = assay: Antifungal activity against Macrophomina phaseolina after 3 days by well diffusion assay; format: functional; conditions: for MIC: 72 h; method in brief: as §2
Proteus mirabilis = assay: Antibacterial activity against Proteus mirabilis after 24 hrs by well diffusion assay; format: functional; method in brief: as §1
[1] = test system: Salmonella enterica subsp. enterica; assay: Antibacterial activity against Salmonella typhi after 24 hrs by well diffusion assay; format: functional, Salmonella enterica subsp. enterica serovar Typhi; conditions: for Activity: Salmonella enterica subsp. enterica serovar Typhi
Method in brief: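 S. typhi kept on nutrient agar (beef extract, yeast extract, peptone, NaCl, agar; pH 7.2) at 28 ± 2 °C. Agar well diffusion with DMSO as control and tetracycline as reference. MIC taken as the lowest concentration giving prominent inhibition of bacterial growth after 24 h at 37 °C.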

In the case of `CCn1c2ccc3cc2c2cc(ccc21)CSc1ccccc1NC(=O)COc1cccc(c1)OCC(=O)Nc1ccccc1SC3`, the Activity (Proteus vulgaris) is reported as “Dose-dependent effect”, the MIC (Proteus vulgaris) is reported as 60 µg/mL (≈ 90.9 µM) and the Activity (Rhizoctonia solani) is reported as “Dose-dependent effect”. The MIC (Rhizoctonia solani) was 50 µg/mL (≈ 75.8 µM), the Activity (Curvularia lunata) was “Dose-dependent effect” and the MIC (Curvularia lunata) was 35 µg/mL (≈ 53 µM). The Activity (Staphylococcus aureus) was “Dose-dependent effect”, the MIC (Staphylococcus aureus) was 40 µg/mL (≈ 60.6 µM) and the Activity (Alternaria alternata) was “Dose-dependent effect”. For the same compound, the MIC (Alternaria alternata) was 25 µg/mL (≈ 37.9 µM), the Activity (Macrophomina phaseolina) was “Dose-dependent effect” and the MIC (Macrophomina phaseolina) was 45 µg/mL (≈ 68.2 µM). The Activity (Proteus mirabilis) was “Dose-dependent effect”, the MIC (Proteus mirabilis) was 20 µg/mL (≈ 30.3 µM) and the MIC [1] was 30 µg/mL (≈ 45.5 µM). For the same compound, the Activity [1] was “Dose-dependent effect”.

Work on `COC(=O)Nc1nc2ccccc2[nH]1` [CARBENDAZIM] yielded an MIC (Rhizoctonia solani) of 25 µg/mL (≈ 131 µM), an MIC (Curvularia lunata) of 15 µg/mL (≈ 78.5 µM) and an MIC (Alternaria alternata) of 12 µg/mL (≈ 62.8 µM). For the same compound, the MIC (Macrophomina phaseolina) was 18 µg/mL (≈ 94.1 µM).

`CN(C)[C@@H]1C(O)=C(C(N)=O)C(=O)[C@@]2(O)C(O)=C3C(=O)c4c(O)cccc4[C@@](C)(O)[C@H]3C[C@@H]12` [TETRACYCLINE] gave an MIC (Proteus vulgaris) of 35 µg/mL (≈ 78.8 µM), an MIC (Staphylococcus aureus) of 20 µg/mL (≈ 45 µM) and an MIC (Proteus mirabilis) of 20 µg/mL (≈ 45 µM). The MIC [1] was 15 µg/mL (≈ 33.8 µM).

With `CCn1c2ccc3cc2c2cc(ccc21)CSc1ccccc1NC(=O)COc1ccc2ccccc2c1-c1c(ccc2ccccc12)OCC(=O)Nc1ccccc1SC3` the Activity (Proteus vulgaris) was “Dose-dependent effect”, the MIC (Proteus vulgaris) was 5 µg/mL (≈ 5.98 µM) and the Activity (Rhizoctonia solani) was “Dose-dependent effect”. For the same compound, the MIC (Rhizoctonia solani) was 20 µg/mL (≈ 23.9 µM), the Activity (Curvularia lunata) was “Dose-dependent effect” and the MIC (Curvularia lunata) was 10 µg/mL (≈ 12 µM). The Activity (Staphylococcus aureus) was “Dose-dependent effect”, the MIC (Staphylococcus aureus) was 10 µg/mL (≈ 12 µM) and the Activity (Alternaria alternata) was “Dose-dependent effect”. For the same compound, the MIC (Alternaria alternata) was 10 µg/mL (≈ 12 µM), the Activity (Macrophomina phaseolina) was “Dose-dependent effect” and the MIC (Macrophomina phaseolina) was 15 µg/mL (≈ 17.9 µM). The Activity (Proteus mirabilis) was “Dose-dependent effect”, the MIC (Proteus mirabilis) was 5 µg/mL (≈ 5.98 µM) and the MIC [1] was 10 µg/mL (≈ 12 µM). The Activity [1] was “Dose-dependent effect”.

For `CCn1c2ccc3cc2c2cc(ccc21)CSc1ccccc1NC(=O)c1cccc(c1)C(=O)Nc1ccccc1SC3`, the Activity (Proteus vulgaris) was “Dose-dependent effect”, the MIC (Proteus vulgaris) was 60 µg/mL (≈ 100 µM) and the Activity (Rhizoctonia solani) was “Dose-dependent effect”. For the same compound, the MIC (Rhizoctonia solani) was 30 µg/mL (≈ 50 µM), the Activity (Curvularia lunata) was “Dose-dependent effect” and the MIC (Curvularia lunata) was 20 µg/mL (≈ 33.3 µM). The Activity (Staphylococcus aureus) was “Dose-dependent effect”, the MIC (Staphylococcus aureus) was 20 µg/mL (≈ 33.3 µM) and the Activity (Alternaria alternata) was “Dose-dependent effect”. For the same compound, the MIC (Alternaria alternata) was 15 µg/mL (≈ 25 µM), the Activity (Macrophomina phaseolina) was “Dose-dependent effect” and the MIC (Macrophomina phaseolina) was 30 µg/mL (≈ 50 µM). For the same compound, the Activity (Proteus mirabilis) was “Dose-dependent effect”, the MIC (Proteus mirabilis) was 50 µg/mL (≈ 83.4 µM) and the MIC [1] was 50 µg/mL (≈ 83.4 µM). The Activity [1] was “Dose-dependent effect”.

`CCn1c2ccc3cc2c2cc(ccc21)CSc1ccccc1NC(=O)c1ccccc1-c1ccccc1C(=O)Nc1ccccc1SC3` was tested, and the Activity (Proteus vulgaris) was “Dose-dependent effect”, the MIC (Proteus vulgaris) was 40 µg/mL (≈ 59.2 µM) and the Activity (Rhizoctonia solani) was “Dose-dependent effect”. The MIC (Rhizoctonia solani) was 20 µg/mL (≈ 29.6 µM), the Activity (Curvularia lunata) was “Dose-dependent effect” and the MIC (Curvularia lunata) was 20 µg/mL (≈ 29.6 µM). For the same compound, the Activity (Staphylococcus aureus) was “Dose-dependent effect”, the MIC (Staphylococcus aureus) was 70 µg/mL (≈ 104 µM) and the Activity (Alternaria alternata) was “Dose-dependent effect”. The MIC (Alternaria alternata) was 25 µg/mL (≈ 37 µM), the Activity (Macrophomina phaseolina) was “Dose-dependent effect” and the MIC (Macrophomina phaseolina) was 15 µg/mL (≈ 22.2 µM). For the same compound, the Activity (Proteus mirabilis) was “Dose-dependent effect”, the MIC (Proteus mirabilis) was 40 µg/mL (≈ 59.2 µM) and the MIC [1] was 60 µg/mL (≈ 88.8 µM). For the same compound, the Activity [1] was “Dose-dependent effect”.

`CCn1c2ccc3cc2c2cc(ccc21)CSc1ccccc1NC(=O)c1ccc(cc1)OCc1ccccc1COc1ccc(cc1)C(=O)Nc1ccccc1SC3` was tested, and the Activity (Proteus vulgaris) was “Dose-dependent effect”, the MIC (Proteus vulgaris) was 40 µg/mL (≈ 49.3 µM) and the Activity (Rhizoctonia solani) was “Dose-dependent effect”. The MIC (Rhizoctonia solani) was 40 µg/mL (≈ 49.3 µM), the Activity (Curvularia lunata) was “Dose-dependent effect” and the MIC (Curvularia lunata) was 20 µg/mL (≈ 24.6 µM). For the same compound, the Activity (Staphylococcus aureus) was “Dose-dependent effect”, the MIC (Staphylococcus aureus) was 30 µg/mL (≈ 36.9 µM) and the Activity (Alternaria alternata) was “Dose-dependent effect”. The MIC (Alternaria alternata) was 15 µg/mL (≈ 18.5 µM), the Activity (Macrophomina phaseolina) was “Dose-dependent effect” and the MIC (Macrophomina phaseolina) was 50 µg/mL (≈ 61.6 µM). For the same compound, the Activity (Proteus mirabilis) was “Dose-dependent effect”, the MIC (Proteus mirabilis) was 10 µg/mL (≈ 12.3 µM) and the MIC [1] was 20 µg/mL (≈ 24.6 µM). For the same compound, the Activity [1] was “Dose-dependent effect”.

`CCn1c2ccc3cc2c2cc(ccc21)CSc1ccccc1NC(=O)c1cccc(n1)C(=O)Nc1ccccc1SC3` was tested, and the Activity (Proteus vulgaris) was “Dose-dependent effect”, the MIC (Proteus vulgaris) was 30 µg/mL (≈ 49.9 µM) and the Activity (Rhizoctonia solani) was “Dose-dependent effect”. For the same compound, the MIC (Rhizoctonia solani) was 20 µg/mL (≈ 33.3 µM), the Activity (Curvularia lunata) was “Dose-dependent effect” and the MIC (Curvularia lunata) was 15 µg/mL (≈ 25 µM). For the same compound, the Activity (Staphylococcus aureus) was “Dose-dependent effect”, the MIC (Staphylococcus aureus) was 10 µg/mL (≈ 16.6 µM) and the Activity (Alternaria alternata) was “Dose-dependent effect”. The MIC (Alternaria alternata) was 15 µg/mL (≈ 25 µM), the Activity (Macrophomina phaseolina) was “Dose-dependent effect” and the MIC (Macrophomina phaseolina) was 10 µg/mL (≈ 16.6 µM). For the same compound, the Activity (Proteus mirabilis) was “Dose-dependent effect”, the MIC (Proteus mirabilis) was 5 µg/mL (≈ 8.32 µM) and the MIC [1] was 30 µg/mL (≈ 49.9 µM). The Activity [1] was “Dose-dependent effect”.
